ChEMBL document CHEMBL1671686, “Carbapenem-resistant KPC-2-producing Escherichia coli in a Tel Aviv Medical Center, 2005 to 2008” (2010)
In brackets after ≈: the same amount, converted by molar mass.

What was measured:
Format in all cases: functional
[1] = system: Escherichia coli; assay: Antimicrobial activity against Escherichia coli DH10B by vitek-2 method; details: K-12 DH10B
Summary of the method: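 Plasmid-free recipient E. coli DH10B, used as the host for electroporation transformants, was tested for susceptibility on the automated Vitek-2 system.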

[2] = system: Escherichia coli; assay: Antimicrobial activity against Escherichia coli isolate 386 expressing beta-lactamase KPC2, CTX-M-15, OXA-9, TEM and PFGE cluster 1 isolated from wound of patient by vitek-2 method
[3] = system: Escherichia coli; assay: Antimicrobial activity against Escherichia coli isolate 339T expressing beta-lactamase KPC2 and PFGE cluster 5 isolated from peritoneal fluid of patient by vitek-2 method
[4] = system: Escherichia coli; assay: Antimicrobial activity against Escherichia coli isolate 360 expressing beta-lactamase KPC2, CTX-M-15, OXA-9, TEM and PFGE cluster 1 isolated from urine of patient by vitek-2 method
[5] = system: Escherichia coli; assay: Antimicrobial activity against Escherichia coli isolate 547T expressing beta-lactamase KPC2 and PFGE cluster 4 isolated from blood of patient by vitek-2 method
[6] = system: Escherichia coli; assay: Antimicrobial activity against Escherichia coli isolate 329 expressing beta-lactamase KPC2, CTX-M-2, TEM and PFGE cluster 2 isolated from blood of patient by vitek-2 method
[7] = system: Escherichia coli; assay: Antimicrobial activity against Escherichia coli isolate 386T expressing beta-lactamase KPC2, OXA-9 and PFGE cluster 1 isolated from wound of patient by vitek-2 method
[8] = system: Escherichia coli; assay: Antimicrobial activity against Escherichia coli isolate 329T expressing beta-lactamase KPC2 and PFGE cluster 2 isolated from blood of patient by vitek-2 method
[9] = system: Escherichia coli; assay: Antimicrobial activity against Escherichia coli isolate 157T expressing beta-lactamase KPC2 and PFGE cluster 3 isolated from urine of patient by vitek-2 method
[10] = system: Escherichia coli; assay: Antimicrobial activity against Escherichia coli isolate 360T expressing beta-lactamase KPC2, OXA-9 and PFGE cluster 1 isolated from urine of patient by vitek-2 method
[11] = system: Escherichia coli; assay: Antimicrobial activity against Escherichia coli isolate 547 expressing beta-lactamase KPC2, TEM and PFGE cluster 4 isolated from blood of patient by vitek-2 method
[12] = system: Escherichia coli; assay: Antimicrobial activity against Escherichia coli isolate 339 expressing beta-lactamase KPC2, TEM and PFGE cluster 5 isolated from peritoneal fluid of patient by vitek-2 method
[13] = system: Escherichia coli; assay: Antimicrobial activity against Escherichia coli isolate 1679 expressing beta-lactamase KPC2, SHV-12, TEM and PFGE cluster 6 isolated from peritoneal fluid of patient by vitek-2 method
[14] = system: Escherichia coli; assay: Antimicrobial activity against Escherichia coli isolate 1679T expressing beta-lactamase KPC2, TEM and PFGE cluster 6 isolated from peritoneal fluid of patient by vitek-2 method
[15] = system: Escherichia coli; assay: Antimicrobial activity against Escherichia coli isolate 157 expressing beta-lactamase KPC2, CTX-M-15, TEM and PFGE cluster 3 isolated from urine of patient by vitek-2 method
[16] = system: Escherichia coli; assay: Antimicrobial activity against Escherichia coli isolate 543 expressing beta-lactamase KPC2, CTX-M-15, TEM and PFGE cluster 4 isolated from synovial fluid of patient by vitek-2 method
[17] = system: Escherichia coli; assay: Antimicrobial activity against Escherichia coli isolate 543T expressing beta-lactamase KPC2 and PFGE cluster 4 isolated from synovial fluid of patient by vitek-2 method
[18] = system: Escherichia coli; assay: Antimicrobial activity against Escherichia coli isolate 544 expressing beta-lactamase KPC2, TEM and PFGE cluster 4 isolated from abscess of patient by vitek-2 method
[19] = system: Escherichia coli; assay: Antimicrobial activity against Escherichia coli isolate 540 expressing beta-lactamase KPC2, TEM and PFGE cluster 4 isolated from synovial fluid of patient by vitek-2 method
[20] = system: Escherichia coli; assay: Antimicrobial activity against Escherichia coli isolate 547T expressing beta-lactamase KPC2 and PFGE cluster 4 isolated from blood of patient by agar dilution method
Summary of the method: (§1)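 Transformant strains. Plasmids purified from the clinical isolates were electroporated into E. coli DH10B. Transformants were selected on LB agar with 100 μg/ml ampicillin, and colonies were PCR-screened for blaKPC before susceptibility testing.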

[21] = system: Escherichia coli; assay: Antimicrobial activity against Escherichia coli isolate 157 expressing beta-lactamase KPC2, CTX-M-15, TEM and PFGE cluster 3 isolated from urine of patient by agar dilution method; details: isolate 157, Urine
Summary of the method: (§2)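 Clinical carbapenem-resistant E. coli isolates collected Feb 2005–Oct 2008. Carbapenem MICs determined by agar dilution following CLSI protocols.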

[22] = system: Escherichia coli; assay: Antimicrobial activity against Escherichia coli isolate 1679 expressing beta-lactamase KPC2, SHV-12, TEM and PFGE cluster 6 isolated from peritoneal fluid of patient by agar dilution method
Summary of the method: (§3)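 Clinical carbapenem-resistant E. coli isolates from the hospital, February 2005 to October 2008. Carbapenem MICs were determined by agar dilution following CLSI protocols.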

[23] = system: Escherichia coli; assay: Antimicrobial activity against Escherichia coli isolate 386T expressing beta-lactamase KPC2, OXA-9 and PFGE cluster 1 isolated from wound of patient by agar dilution method; summary of the method: as §1
[24] = system: Escherichia coli; assay: Antimicrobial activity against Escherichia coli isolate 543T expressing beta-lactamase KPC2 and PFGE cluster 4 isolated from synovial fluid of patient by agar dilution method; summary of the method: as §1
[25] = system: Escherichia coli; assay: Antimicrobial activity against Escherichia coli DH10B by Etest; details: K-12 DH10B
[26] = system: Escherichia coli; assay: Antimicrobial activity against Escherichia coli isolate 157T expressing beta-lactamase KPC2 and PFGE cluster 3 isolated from urine of patient by agar dilution method; summary of the method: as §1
[27] = system: Escherichia coli; assay: Antimicrobial activity against Escherichia coli isolate 339T expressing beta-lactamase KPC2 and PFGE cluster 5 isolated from peritoneal fluid of patient by agar dilution method; summary of the method: as §1
[28] = system: Escherichia coli; assay: Antimicrobial activity against Escherichia coli isolate 1679T expressing beta-lactamase KPC2, TEM and PFGE cluster 6 isolated from peritoneal fluid of patient by agar dilution method; summary of the method: as §1
[29] = system: Escherichia coli; assay: Antimicrobial activity against Escherichia coli isolate 360 expressing beta-lactamase KPC2, CTX-M-15, OXA-9, TEM and PFGE cluster 1 isolated from urine of patient by agar dilution method; details: isolate 360, Urine; summary of the method: as §2
[30] = system: Escherichia coli; assay: Antimicrobial activity against Escherichia coli isolate 386 expressing beta-lactamase KPC2, CTX-M-15, OXA-9, TEM and PFGE cluster 1 isolated from wound of patient by agar dilution method; summary of the method: as §2
[31] = system: Escherichia coli; assay: Antimicrobial activity against Escherichia coli isolate 329T expressing beta-lactamase KPC2 and PFGE cluster 2 isolated from blood of patient by agar dilution method; summary of the method: as §1
[32] = system: Escherichia coli; assay: Antimicrobial activity against Escherichia coli isolate 540 expressing beta-lactamase KPC2, TEM and PFGE cluster 4 isolated from synovial fluid of patient by agar dilution method; summary of the method: as §3
[33] = system: Escherichia coli; assay: Antimicrobial activity against Escherichia coli isolate 547 expressing beta-lactamase KPC2, TEM and PFGE cluster 4 isolated from blood of patient by agar dilution method; summary of the method: as §2
[34] = system: Escherichia coli; assay: Antimicrobial activity against Escherichia coli isolate 360T expressing beta-lactamase KPC2, OXA-9 and PFGE cluster 1 isolated from urine of patient by agar dilution method; summary of the method: as §1
[35] = system: Escherichia coli; assay: Antimicrobial activity against Escherichia coli isolate 544 expressing beta-lactamase KPC2, TEM and PFGE cluster 4 isolated from abscess of patient by agar dilution method; summary of the method: as §3
[36] = system: Escherichia coli; assay: Antimicrobial activity against Escherichia coli isolate 339 expressing beta-lactamase KPC2, TEM and PFGE cluster 5 isolated from peritoneal fluid of patient by agar dilution method; summary of the method: as §3
[37] = system: Escherichia coli; assay: Antimicrobial activity against Escherichia coli isolate 329 expressing beta-lactamase KPC2, CTX-M-2, TEM and PFGE cluster 2 isolated from blood of patient by agar dilution method; summary of the method: as §3

Molecule	MIC [1]	MIC [2]	MIC [3]	MIC ([4]; isolate 360, Urine)	MIC [5]	MIC [6]	MIC [7]	MIC [8]	MIC [9]	MIC [10]	MIC [11]	MIC [12]	MIC [13]	MIC [14]	MIC ([15]; isolate 157, Urine)	MIC [16]	MIC [17]	MIC [18]	MIC [19]	further results
CO/N=C(\C(=O)N[C@@H]1C(=O)N2C(C(=O)[O-])=C(C[N+]3(C)CCCC3)CS[C@H]12)c1csc(N)n1	0.125 µg/mL (≈ 0.26 µM)																			
NCC[C@H](O)C(=O)N[C@@H]1C[C@H](N)[C@@H](O[C@H]2O[C@H](CN)[C@@H](O)[C@H](O)[C@H]2O)[C@H](O)[C@H]1O[C@H]1O[C@H](CO)[C@@H](O)[C@H](N)[C@H]1O [AMIKACIN]	< 1 µg/mL	> 64 µg/mL	< 2 µg/mL	32 µg/mL (≈ 54.6 µM)	16 µg/mL (≈ 27.3 µM)	32 µg/mL (≈ 54.6 µM)	> 64 µg/mL	< 2 µg/mL	< 2 µg/mL	> 64 µg/mL	16 µg/mL (≈ 27.3 µM)	4 µg/mL (≈ 6.83 µM)	< 2 µg/mL	16 µg/mL (≈ 27.3 µM)	8 µg/mL (≈ 13.7 µM)	> 64 µg/mL	16 µg/mL (≈ 27.3 µM)	8 µg/mL (≈ 13.7 µM)	16 µg/mL (≈ 27.3 µM)	
C[C@H]1[C@H](NC(=O)/C(=N\OC(C)(C)C(=O)O)c2csc(N)n2)C(=O)N1S(=O)(=O)O [AZTREONAM]	< 1 µg/mL																			
CC(C)(O/N=C(\C(=O)N[C@@H]1C(=O)N2C(C(=O)[O-])=C(C[n+]3ccccc3)CS[C@H]12)c1csc(N)n1)C(=O)O [CEFTAZIDIME]	< 0.25 µg/mL	> 64 µg/mL	16 µg/mL (≈ 29.3 µM)	> 64 µg/mL	16 µg/mL (≈ 29.3 µM)	> 64 µg/mL	16 µg/mL (≈ 29.3 µM)	16 µg/mL (≈ 29.3 µM)	16 µg/mL (≈ 29.3 µM)	16 µg/mL (≈ 29.3 µM)	4 µg/mL (≈ 7.32 µM)	4 µg/mL (≈ 7.32 µM)	> 64 µg/mL	> 64 µg/mL	> 64 µg/mL	16 µg/mL (≈ 29.3 µM)	16 µg/mL (≈ 29.3 µM)	16 µg/mL (≈ 29.3 µM)	4 µg/mL (≈ 7.32 µM)	
CO/N=C(\C(=O)N[C@@H]1C(=O)N2C(C(=O)O)=C(CSc3nc(=O)c(O)nn3C)CS[C@H]12)c1csc(N)n1 [CEFTRIAXONE]	< 0.25 µg/mL	> 64 µg/mL	8 µg/mL (≈ 14.4 µM)	> 64 µg/mL	8 µg/mL (≈ 14.4 µM)	> 64 µg/mL	8 µg/mL (≈ 14.4 µM)	16 µg/mL (≈ 28.9 µM)	> 64 µg/mL	8 µg/mL (≈ 14.4 µM)	> 64 µg/mL	> 64 µg/mL	32 µg/mL (≈ 57.7 µM)	8 µg/mL (≈ 14.4 µM)	> 64 µg/mL	> 64 µg/mL	16 µg/mL (≈ 28.9 µM)	32 µg/mL (≈ 57.7 µM)	> 64 µg/mL	
O=C(O)c1cn(C2CC2)c2cc(N3CCNCC3)c(F)cc2c1=O [CIPROFLOXACIN]	< 0.25 µg/mL																			
C[C@@H](O)[C@H]1C(=O)N2C(C(=O)O)=C(SCCNC=N)C[C@H]12 [IMIPENEM ANHYDROUS]																				MIC [20]: 1 µg/mL (≈ 3.34 µM); MIC [21]: 8 µg/mL (≈ 26.7 µM); MIC [22]: 8 µg/mL (≈ 26.7 µM); MIC [23]: 1 µg/mL (≈ 3.34 µM); MIC [24]: 2 µg/mL (≈ 6.68 µM); MIC [25]: 0.25 µg/mL (≈ 0.835 µM); MIC [26]: 2 µg/mL (≈ 6.68 µM); MIC [27]: 2 µg/mL (≈ 6.68 µM); MIC [28]: 1 µg/mL (≈ 3.34 µM); MIC [29]: 4 µg/mL (≈ 13.4 µM); MIC [30]: 1 µg/mL (≈ 3.34 µM); MIC [31]: 2 µg/mL (≈ 6.68 µM); MIC [32]: 4 µg/mL (≈ 13.4 µM); MIC [33]: 4 µg/mL (≈ 13.4 µM); MIC [34]: 1 µg/mL (≈ 3.34 µM); MIC [35]: 4 µg/mL (≈ 13.4 µM); MIC [36]: 2 µg/mL (≈ 6.68 µM); MIC [37]: 8 µg/mL (≈ 26.7 µM)
C[C@H]1COc2c(N3CCN(C)CC3)c(F)cc3c(=O)c(C(=O)O)cn1c23.C[C@H]1COc2c(N3CCN(C)CC3)c(F)cc3c(=O)c(C(=O)O)cn1c23.O [LEVOFLOXACIN]	< 0.25 µg/mL	> 8 µg/mL	< 0.25 µg/mL	> 8 µg/mL	< 0.25 µg/mL	> 8 µg/mL	< 0.25 µg/mL	< 0.25 µg/mL	< 0.25 µg/mL	< 0.25 µg/mL	> 8 µg/mL	> 8 µg/mL	> 8 µg/mL	< 0.25 µg/mL	> 8 µg/mL	> 8 µg/mL	< 0.25 µg/mL	> 8 µg/mL	> 8 µg/mL	
GENTAMICIN	< 1 µg/mL	4 µg/mL	< 1 µg/mL		< 1 µg/mL	> 16 µg/mL	4 µg/mL	< 1 µg/mL	< 1 µg/mL	2 µg/mL	> 16 µg/mL	> 16 µg/mL	> 16 µg/mL	< 1 µg/mL		> 16 µg/mL	< 1 µg/mL	> 16 µg/mL	> 16 µg/mL	MIC [4]: 2 µg/mL; MIC [15]: < 1 µg/mL
